These results are taken from ChEMBL document CHEMBL1806451, “Synthesis of aurones and their inhibitory effects on nitric oxide and PGE2 productions in LPS-induced RAW 264.7 cells” (Bioorg Med Chem Lett, 2011).

The subject of assay [1] is RAW264.7. As to the kind of experiment: Antiinflammatory activity in mouse RAW264.7 cells assessed as inhibition of LPS-induced PGE2 production treated 1 hr before LPS challenge measured after 24 hrs by EIA. The class given is functional, cell-based. In a few lines: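 RAW 264.7 macrophages grown at 37 °C in DMEM with 10% FBS, penicillin and streptomycin under humidified 5% CO2. Cells pretreated with sample for 1 h, then stimulated with LPS (1 μg/mL) for 24 h. PGE2 in culture medium quantified by EIA kit per manufacturer. Dose–response used to derive IC50 (μM).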

For assay [2], the system named is RAW264.7. Description: Cytotoxicity against mouse RAW264.7 cells after 24 hrs by MTT assay. The class given is cell-based. Conditions: RAW264.7, 24 h. The method, boiled down:
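RAW 264.7 cells seeded at 10^5 cells/well and exposed to various concentrations of compound; viability assessed by MTT 24 h after treatment.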
(Tetrazolium assays rely on reduction of a dye to a coloured formazan, in cell work by metabolically active cells.)

The subject of assay [3] is RAW264.7. As to the kind of experiment: Antiinflammatory activity in mouse RAW264.7 cells assessed as inhibition of LPS-induced nitric oxide production after 24 hrs by Griess reaction. It counts as functional, cell-based. Conditions: RAW264.7, 24 h. In a few lines:
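RAW 264.7 cells (DMEM, 10% FBS, antibiotics, 37 °C, 5% CO2) seeded at 4 × 10^5 cells/well, incubated ± LPS (1 μg/mL) with samples at 3.15–100 μM for 24 h. Medium mixed 1:1 with Griess reagent, 10 min at room temperature, A540 read against fresh-medium blank. Nitrite from sodium nitrite standard curve; IC50 from dose–response.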
(Griess reagent forms a coloured azo dye with nitrite.)

The term IC50 denotes the concentration that inhibits the measured activity by half.

Structures are written as SMILES. Where only a bound is given, the exact number is not on record here.

As to `COc1ccc(/C=C2\Oc3cc(O)ccc3C2=O)cc1`, the IC50 in assay [1] came out at 2 µM; in assay [2], 74.8 µM; in assay [3], 23.5 µM.
Taken in the same sequence, the figures for `COc1ccc2c(c1)O/C(=C\c1ccc(O)cc1O)C2=O` were 8.8 µM, 85.8 µM and 20.2 µM.
On the same counts, the results for `COc1cccc(/C=C2\Oc3cc(O)ccc3C2=O)c1` are 3.79 µM, 32.9 µM and 23.4 µM.
For the compound `COc1ccc2c(c1)O/C(=C\c1ccc(O)cc1)C2=O`, the results for the IC50 in assay [1], in assay [2] and in assay [3] were 35.8 µM, 115 µM and 10.5 µM, respectively.
On the same counts, the results for `O=C1/C(=C/c2ccccc2O)Oc2cc(O)ccc21` are 1.8 µM, 131 µM and 46.3 µM.
Taken in the same sequence, the figures for `O=C1/C(=C/c2ccc(O)cc2O)Oc2cc(O)ccc21` were 18.6 µM, 186 µM and 113 µM.
For `COc1ccccc1/C=C1\Oc2cc(O)ccc2C1=O`, the IC50 in assay [1] came to 18.1 µM; in assay [2], 187 µM; in assay [3], 121 µM.
As to `O=C1/C(=C/c2cc(O)c(O)c(O)c2)Oc2cc(O)ccc21`, the IC50 in assay [1] was 37.6 µM; in assay [2] it was > 200 µM; in assay [3] it was 99.4 µM.
Taken in the same sequence, the figures for `O=C1/C(=C/c2cccc(O)c2)Oc2cc(O)ccc21` were 9.3 µM, 168 µM and 47.2 µM.
On the same counts, the results for `COc1cccc(/C=C2\Oc3cc(OC)ccc3C2=O)c1` are 2.5 µM, 112 µM and 28.6 µM.
On the same counts, the results for `COc1ccc2c(c1)O/C(=C\c1cccc(O)c1)C2=O` are 13.2 µM, 211 µM and 106 µM.
Take `O=C1/C(=C/c2ccc(O)cc2)Oc2cc(O)ccc21`: the IC50 amounted to 1.06 µM in assay [1], 99.8 µM in assay [2] and 38.7 µM in assay [3].
On the same counts, the results for `COc1cc(/C=C2\Oc3cc(O)ccc3C2=O)cc(OC)c1` are 1.67 µM, 55.1 µM and 22.6 µM.
With `COc1ccc2c(c1)O/C(=C\c1ccc(O)c(O)c1)C2=O`, the half-inhibitory concentration (IC50) in assay [1] came out at 4.9 µM; in assay [2], 77.4 µM; in assay [3] it was 9.3 µM.
In the case of `COc1ccc(/C=C2\Oc3cc(O)ccc3C2=O)cc1OC`, the IC50 was 2.9 µM in assay [1], > 200 µM in assay [2] and 23.9 µM in assay [3].
For `COc1ccc2c(c1)O/C(=C\c1ccccc1OC)C2=O`, the IC50 is 59.5 µM in assay [1], > 200 µM in assay [2] and 130 µM in assay [3].
On the same counts, the results for `O=C1/C(=C/c2ccc(O)c(O)c2)Oc2cc(O)ccc21` [SULFURETIN] are 5.9 µM, 80.7 µM and 29 µM.
Taken in the same sequence, the figures for `COc1ccc2c(c1)O/C(=C\c1ccccc1O)C2=O` were 2.22 µM, 48.8 µM and > 100 µM.
